Experimental data published in ChEMBL document CHEMBL3232712, “Antineoplastic agents. 595. Structural modifications of betulin and the X-ray crystal structure of an unusual betulin amine dimer” (2014).
≈ marks a conversion by molar mass, not a printed value.

Tests used:
Format in all cases: functional
[1] = tested on: P388; test: Cytotoxicity against mouse P388 cells after 48 hrs; settings: P388, 48 h, read-out: ED50 (the source's name)
Method in brief: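 Murine P388 leukemia cells, counted by Coulter counter, were grown 24 h in Fisher medium with 10% horse serum, then exposed 48 h to serial compound dilutions. Cell numbers were determined with a Coulter particle counter, and ED50 was calculated for growth inhibition.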

[2] = Cytotoxicity against human BxPC3 cells after 48 hrs by SRB assay; settings: BXPC-3, 48 h
Method in brief: (§1)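 Human tumour lines in RPMI1640 with 5% fetal bovine serum, trypsinized and counted by hemacytometer, seeded in 96-well plates and allowed 24 h before serial compound dilutions were added. After 48 h exposure, cells were fixed with trichloroacetic acid and stained with sulforhodamine B, and optical density was read. GI50 was taken as the concentration halving net protein increase.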

[3] = tested on: MCF7; test: Cytotoxicity against human MCF7 cells after 48 hrs by SRB assay; settings: MCF7, 48 h; method in brief: as §1
[4] = tested on: SF-268; test: Cytotoxicity against human SF268 cells after 48 hrs by SRB assay; settings: SF-268, 48 h; method in brief: as §1
[5] = tested on: NCI-H460; test: Cytotoxicity against human NCI-H460 cells after 48 hrs by SRB assay; settings: NCI-H460, 48 h; method in brief: as §1
[6] = Cytotoxicity against human KM20L2 cells after 48 hrs by SRB assay; settings: KM-20L2, 48 h; method in brief: as §1
[7] = tested on: DU-145; test: Cytotoxicity against human DU145 cells after 48 hrs by SRB assay; settings: DU-145, 48 h; method in brief: as §1

Structure (SMILES)	EC50 [1] [µg/mL]	GI50 [2] [µg/mL]	GI50 [3] [µg/mL]	GI50 [4] [µg/mL]	GI50 [5] [µg/mL]	GI50 [6] [µg/mL]	GI50 [7] [µg/mL]
C=C(C)[C@@H]1CC[C@]2(COC(C)=O)CC[C@]3(C)[C@H](CC[C@@H]4[C@@]5(C)CCC(=O)C(C)(C)[C@@H]5CC[C@]43C)[C@@H]12	0.12 (≈ 0.249 µM)	> 10	8 (≈ 16.6 µM)	10.6 (≈ 22 µM)	5.2 (≈ 10.8 µM)	12.7 (≈ 26.3 µM)	> 10
C=C(C)[C@@H]1CC[C@]2(COC(C)=O)CC[C@]3(C)[C@H](CC[C@@H]4[C@@]5(C)CC[C@H](O)C(C)(C)[C@@H]5CC[C@]43C)[C@@H]12	0.805 (≈ 1.66 µM)	4.1 (≈ 8.46 µM)	3 (≈ 6.19 µM)	4 (≈ 8.25 µM)	2.5 (≈ 5.16 µM)	5 (≈ 10.3 µM)	7.6 (≈ 15.7 µM)
CC1(C)CC[C@]23CC[C@]4(C)[C@H](CC[C@@H]5[C@@]6(C)CC(Br)C(=O)C(C)(C)[C@@H]6CC[C@]54C)[C@H]2[C@H]1OC3 (some centres undefined)		3.1 (≈ 5.97 µM)	5 (≈ 9.62 µM)	3.4 (≈ 6.54 µM)	2.9 (≈ 5.58 µM)	2.7 (≈ 5.2 µM)	6.7 (≈ 12.9 µM)
CC1(C)CC[C@]23CC[C@]4(C)[C@H](CC[C@@H]5[C@@]6(C)C=C(O)C(=O)C(C)(C)[C@@H]6CC[C@]54C)[C@H]2[C@H]1OC3		> 10	7.1 (≈ 15.6 µM)	> 10	8.8 (≈ 19.4 µM)	8 (≈ 17.6 µM)	9.3 (≈ 20.5 µM)
C=C(C)[C@@H]1CC[C@]2(COC(C)=O)CC[C@]3(C)[C@H](CC[C@@H]4[C@@]5(C)C[C@@H](Br)C(=O)C(C)(C)[C@@H]5CC[C@]43C)[C@@H]12	0.725 (≈ 1.29 µM)	3.1 (≈ 5.52 µM)	4.1 (≈ 7.3 µM)	10.1 (≈ 18 µM)	12.8 (≈ 22.8 µM)	9.6 (≈ 17.1 µM)	9 (≈ 16 µM)
C=C(C)[C@@H]1CC[C@]2(COC(C)=O)CC[C@]3(C)[C@H](CC[C@@H]4[C@@]5(C)C[C@H](Br)C(=O)C(C)(C)[C@@H]5CC[C@]43C)[C@@H]12	> 10	3.4 (≈ 6.05 µM)	3.2 (≈ 5.7 µM)	3.4 (≈ 6.05 µM)	2.8 (≈ 4.99 µM)	4.4 (≈ 7.83 µM)	6.1 (≈ 10.9 µM)
C=C(C)[C@@H]1CC[C@]2(COC(C)=O)CC[C@]3(C)[C@H](CC[C@@H]4[C@@]5(C)CC(Br)(Br)C(=O)C(C)(C)[C@@H]5CC[C@]43C)[C@@H]12	0.391 (≈ 0.61 µM)	1 (≈ 1.56 µM)	2.5 (≈ 3.9 µM)	4.4 (≈ 6.87 µM)	4.4 (≈ 6.87 µM)	4.2 (≈ 6.56 µM)	3.8 (≈ 5.93 µM)
C=C(C)[C@@H]1CC[C@]2(COC(C)=O)CC[C@]3(C)[C@H](CC[C@@H]4[C@@]5(C)CC(N=[N+]=[N-])C(=O)C(C)(C)[C@@H]5CC[C@]43C)[C@@H]12 (some centres undefined)	> 10	6.6 (≈ 12.6 µM)	5 (≈ 9.55 µM)	> 10	4.4 (≈ 8.4 µM)	4.2 (≈ 8.02 µM)	5.7 (≈ 10.9 µM)
C=C(C)[C@@H]1CC[C@]2(COC(C)=O)CC[C@]3(C)[C@H](CC[C@@H]4[C@@]5(C)C=C(N)C(=O)C(C)(C)[C@@H]5CC[C@]43C)[C@@H]12	> 10	7.9 (≈ 15.9 µM)	> 10	> 10	> 10	> 10	> 10
C=C(C)[C@@H]1CC[C@]2(COC(C)=O)CC[C@]3(C)[C@H](CC[C@@H]4[C@@]5(C)C=C(NC6=C[C@]7(C)[C@H]8CC[C@@H]9[C@H]%10[C@H](C(=C)C)CC[C@]%10(COC(C)=O)CC[C@@]9(C)[C@]8(C)CC[C@H]7C(C)(C)C6=O)C(=O)C(C)(C)[C@@H]5CC[C@]43C)[C@@H]12	> 10	> 10	> 10	> 10	> 10	> 10	> 10
C=C(C)[C@@H]1CC[C@]2(COC(C)=O)CC[C@]3(C)[C@H](CC[C@@H]4[C@@]5(C)CC(=O)C(O)C(C)(C)[C@@H]5CC[C@]43C)[C@@H]12 (some centres undefined)	> 10	9.1 (≈ 18.2 µM)	5.8 (≈ 11.6 µM)	6.1 (≈ 12.2 µM)	8 (≈ 16 µM)	5.9 (≈ 11.8 µM)	> 10
C=C(C)[C@@H]1CC[C@]2(COC(C)=O)CC[C@]3(C)[C@H](CC[C@@H]4[C@@]5(C)CC6=NC(C)(C)N=C6C(C)(C)[C@@H]5CC[C@]43C)[C@@H]12		14.5 (≈ 27.1 µM)	11.2 (≈ 20.9 µM)	> 10	> 10	> 10	> 10
C=C(C)[C@@H]1CC[C@]2(CO)CC[C@]3(C)[C@H](CC[C@@H]4[C@@]5(C)CC6=NC(C)(C)N=C6C(C)(C)[C@@H]5CC[C@]43C)[C@@H]12		1.9 (≈ 3.86 µM)	2 (≈ 4.06 µM)	6.9 (≈ 14 µM)	2.8 (≈ 5.68 µM)	4.9 (≈ 9.94 µM)	5.8 (≈ 11.8 µM)
CC1(C)CC[C@]23CC[C@]4(C)[C@H](CC[C@@H]5[C@@]6(C)CCC(=O)C(C)(C)[C@@H]6CC[C@]54C)[C@H]2[C@H]1OC3		> 10	> 10	> 10	> 10	> 10	> 10
CC1(C)CC[C@]23CC[C@]4(C)[C@H](CC[C@@H]5[C@@]6(C)CC(N=[N+]=[N-])C(=O)C(C)(C)[C@@H]6CC[C@]54C)[C@H]2[C@H]1OC3 (some centres undefined)		3.1 (≈ 6.44 µM)	4.7 (≈ 9.76 µM)	8.7 (≈ 18.1 µM)	3.8 (≈ 7.89 µM)	7.9 (≈ 16.4 µM)	4.5 (≈ 9.34 µM)
CC1(C)CC[C@]23CC[C@]4(C)[C@H](CC[C@@H]5[C@@]6(C)C=C(N)C(=O)C(C)(C)[C@@H]6CC[C@]54C)[C@H]2[C@H]1OC3		10.8 (≈ 23.8 µM)	11.2 (≈ 24.7 µM)	> 10	> 10	> 10	> 10
CC1(C)CC[C@]23CC[C@]4(C)[C@H](CC[C@@H]5[C@@]6(C)C=C(NC7=C[C@]8(C)[C@H]9CC[C@@H]%10[C@H]%11[C@H]%12OC[C@@]%11(CCC%12(C)C)CC[C@@]%10(C)[C@]9(C)CC[C@H]8C(C)(C)C7=O)C(=O)C(C)(C)[C@@H]6CC[C@]54C)[C@H]2[C@H]1OC3		> 10	> 10	> 10	> 10	> 10	> 10
C=C(C)[C@@H]1CC[C@]2(C(=O)OC)CC[C@]3(C)[C@H](CC[C@@H]4[C@@]5(C)CC(=O)CC(C)(C)[C@@H]5CC[C@]43C)[C@@H]12	> 10	8.2 (≈ 17.5 µM)	11.6 (≈ 24.7 µM)	> 10	13.1 (≈ 27.9 µM)	> 10	> 10
C=C(C)[C@@H]1CC[C@]2(C(=O)OC)CC[C@]3(C)[C@H](CC[C@@H]4[C@@]5(C)C=C(N6CCOCC6)C(=O)C(C)(C)[C@@H]5CC[C@]43C)[C@@H]12		3.9 (≈ 7.07 µM)	6.1 (≈ 11.1 µM)	> 10	4.4 (≈ 7.97 µM)	> 10	> 10
C=C(C)[C@@H]1CC[C@]2(COC(C)=O)CC[C@]3(C)[C@H](CC[C@@H]4[C@@]5(C)CC[C@H](OC(C)=O)C(C)(C)[C@@H]5CC[C@]43C)[C@@H]12 [BETULIN DIACETATE]	0.806	> 10	> 10	> 10	> 10	> 10	> 10
C=C(C)[C@@H]1CC[C@]2(CO)CC[C@]3(C)[C@H](CC[C@@H]4[C@@]5(C)CC[C@H](O)C(C)(C)[C@@H]5CC[C@]43C)[C@@H]12 [BETULIN]		9.3 (≈ 21 µM)	> 10	> 10	7.4 (≈ 16.7 µM)	> 10	> 10
C=C(C)[C@@H]1CC[C@]2(C(=O)OC)CC[C@]3(C)[C@H](CC[C@@H]4[C@@]5(C)CCC(=O)C(C)(C)[C@@H]5CC[C@]43C)[C@@H]12 [METHYL BETULONATE]	> 10	2.4 (≈ 5.12 µM)	2.7 (≈ 5.76 µM)	2.7 (≈ 5.76 µM)	2.3 (≈ 4.91 µM)	2.2 (≈ 4.69 µM)	2.3 (≈ 4.91 µM)
